Laboratory results taken from ChEMBL document CHEMBL1828552, “Synthesis and studies of novel 2-(4-cyano-3-trifluoromethylphenyl amino)-4-(quinoline-4-yloxy)-6-(piperazinyl/piperidinyl)-s-triazines as potential antimicrobial, antimycobacterial and anticancer agents” (2011).
≈ marks a conversion by molar mass, not a printed value.

Experiments:
[1] = tested on: Staphylococcus aureus; assay: Antibacterial activity against 10^5 CFU/mL Staphylococcus aureus MTCC 96 after 24 hrs by disc diffusion technique; type: functional
Summary of the method: (§1)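 Disc diffusion on Mueller–Hinton agar poured 5 mm deep. The surface was swabbed with a 10⁵ CFU/mL […] suspension. Filter-paper discs 6.25 mm in diameter were soaked in compound in DMSO and placed on the agar. Plates were incubated 24 h at 37 ± 1 °C, and the inhibition zone was measured in mm. A DMSO disc served as blank.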

[2] = tested on: Staphylococcus aureus; assay: Antibacterial activity against 10^5 CFU/mL Staphylococcus aureus MTCC 96 after 24 hrs by agar streak dilution method; type: functional; conditions: MTCC 96, 24 h
Summary of the method: (§2)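 Agar streak dilution. Stock 100 µg/mL in DMSO; graded amounts were mixed into molten nutrient agar and poured at 4–5 mm depth. Plates carried serial dilutions over […]. About 10⁵ CFU/mL of each bacterium was applied, and plates were incubated at 37 ± 1 °C for 24 h. MIC was read from the dilution series.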

[3] = tested on: Bacillus cereus; assay: Antibacterial activity against 10^5 CFU/mL Bacillus cereus MTCC 619 after 24 hrs by disc diffusion technique; type: functional; summary of the method: as §1
[4] = tested on: Bacillus cereus; assay: Antibacterial activity against 10^5 CFU/mL Bacillus cereus MTCC 619 after 24 hrs by agar streak dilution method; type: functional; conditions: MTCC 619, 24 h; summary of the method: as §2
[5] = tested on: DU-145; assay: Cytotoxicity against […] human DU145 cells after 48 hrs by SRB assay; type: functional; conditions: DU-145, 48 h
Summary of the method: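 SRB assay in DU-145 cells grown in RPMI 1640 with 10% FBS and 2 mM L-glutamine. Cells were plated and held 24 h before addition of four 10-fold concentrations. After 48 h, cells were TCA-fixed, stained with 0.4% SRB and read at 540 nm. GI50, TGI and LC50 were derived against time-zero and control wells; each value is the mean of three experiments.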

[6] = tested on: Escherichia coli; assay: Antibacterial activity against 10^5 CFU/mL Escherichia coli MTCC 739 after 24 hrs by disc diffusion technique; type: functional; summary of the method: as §1
[7] = tested on: Escherichia coli; assay: Antibacterial activity against 10^5 CFU/mL Escherichia coli MTCC 739 after 24 hrs by agar streak dilution method; type: functional; conditions: MTCC 739, 24 h; summary of the method: as §2
[8] = tested on: Pseudomonas aeruginosa; assay: Antibacterial activity against 10^5 CFU/mL Pseudomonas aeruginosa MTCC 741 after 24 hrs by disc diffusion technique; type: functional; summary of the method: as §1
[9] = tested on: Pseudomonas aeruginosa; assay: Antibacterial activity against 10^5 CFU/mL Pseudomonas aeruginosa MTCC 741 after 24 hrs by agar streak dilution method; type: functional; conditions: MTCC 741, 24 h; summary of the method: as §2
[10] = tested on: Klebsiella pneumoniae; assay: Antibacterial activity against 10^5 CFU/mL Klebsiella pneumoniae MTCC 109 after 24 hrs by disc diffusion technique; type: functional; summary of the method: as §1
[11] = tested on: Klebsiella pneumoniae; assay: Antibacterial activity against 10^5 CFU/mL Klebsiella pneumoniae MTCC 109 after 24 hrs by agar streak dilution method; type: functional; conditions: MTCC 109, 24 h; summary of the method: as §2
[12] = tested on: Salmonella typhi; assay: Antibacterial activity against 10^5 CFU/mL Salmonella typhi MTCC 733 after 24 hrs by disc diffusion technique; type: functional, Salmonella enterica subsp. enterica serovar Typhi
Summary of the method: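 Disc diffusion. Mueller-Hinton agar autoclaved 120 °C 30 min, poured 5 mm deep. Surface swabbed with 10⁵ CFU/mL suspension […]. 6.25 mm filter-paper discs soaked in compound in DMSO; DMSO-only disc as blank. Incubated 37 ± 1 °C, 24 h for bacteria or 48 h for fungi. Ciprofloxacin and ketoconazole discs as reference drugs. Inhibition zone measured in mm.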

[13] = tested on: Salmonella typhi; assay: Antibacterial activity against 10^5 CFU/mL Salmonella typhi MTCC 733 after 24 hrs by agar streak dilution method; type: functional, Salmonella enterica subsp. enterica serovar Typhi; conditions: Salmonella enterica, MTCC 733, 24 h
[14] = tested on: Proteus vulgaris; assay: Antibacterial activity against 10^5 CFU/mL Proteus vulgaris MTCC 1771 after 24 hrs by disc diffusion technique; type: functional; summary of the method: as §1
[15] = tested on: Proteus vulgaris; assay: Antibacterial activity against 10^5 CFU/mL Proteus vulgaris MTCC 1771 after 24 hrs by agar streak dilution method; type: functional; conditions: MTCC 1771, 24 h; summary of the method: as §2
[16] = tested on: Shigella flexneri; assay: Antibacterial activity against 10^5 CFU/mL Shigella flexneri MTCC 1457 after 24 hrs by disc diffusion technique; type: functional; summary of the method: as §1
[17] = tested on: Shigella flexneri; assay: Antibacterial activity against 10^5 CFU/mL Shigella flexneri MTCC 1457 after 24 hrs by agar streak dilution method; type: functional; conditions: MTCC 1457, 24 h; summary of the method: as §2
[18] = tested on: Aspergillus niger; assay: Antifungal activity against 10^5 CFU/mL Aspergillus niger MTCC 282 after 48 hrs by disc diffusion technique; type: functional
[19] = tested on: Aspergillus niger; assay: Antifungal activity against 10^5 CFU/mL Aspergillus niger MTCC 282 after 48 hrs by agar streak dilution method; type: functional; conditions: MTCC 282, 48 h
Summary of the method: (§3)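 Agar streak dilution for fungi. Stock 100 µg/mL in DMSO; graded amounts were mixed into molten Sabouraud dextrose agar and poured at 4–5 mm depth. Serial dilutions ran over […]. About 10⁵ CFU/mL inoculum was applied, with incubation at 37 ± 1 °C for 48 h. MIC was read from the dilution series.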

[20] = tested on: Aspergillus fumigatus; assay: Antifungal activity against 10^5 CFU/mL Aspergillus fumigatus MTCC 343 after 48 hrs by disc diffusion technique; type: functional
[21] = tested on: Aspergillus fumigatus; assay: Antifungal activity against 10^5 CFU/mL Aspergillus fumigatus MTCC 343 after 48 hrs by agar streak dilution method; type: functional; conditions: MTCC 343, 48 h; summary of the method: as §3
[22] = tested on: Aspergillus clavatus; assay: Antifungal activity against 10^5 CFU/mL Aspergillus clavatus MTCC 1323 after 48 hrs by disc diffusion technique; type: functional
[23] = tested on: Aspergillus clavatus; assay: Antifungal activity against 10^5 CFU/mL Aspergillus clavatus MTCC 1323 after 48 hrs by agar streak dilution method; type: functional; conditions: MTCC 1323, 48 h; summary of the method: as §3
[24] = tested on: Candida albicans; assay: Antifungal activity against 10^5 CFU/mL Candida albicans MTCC 183 after 48 hrs by disc diffusion technique; type: functional
[25] = tested on: Candida albicans; assay: Antifungal activity against 10^5 CFU/mL Candida albicans MTCC 183 after 48 hrs by agar streak dilution method; type: functional; conditions: MTCC 183, 48 h; summary of the method: as §3

Row | Structure (SMILES) | inhibition zone (IZ) [1] [mm] | MIC [2] [µg/mL] | inhibition zone (IZ) [3] [mm] | MIC [4] [µg/mL] | GI50 [5] [µM] | LC50 (concentration giving 50% net cell kill relative to time zero) [5] [µM] | TGI [5] [µM] | inhibition zone (IZ) [6] [mm] | MIC [7] [µg/mL] | inhibition zone (IZ) [8] [mm] | MIC [9] [µg/mL] | inhibition zone (IZ) [10] [mm] | MIC [11] [µg/mL] | inhibition zone (IZ) [12] [mm] | MIC [13] [µg/mL] | inhibition zone (IZ) [14] [mm] | MIC [15] [µg/mL] | inhibition zone (IZ) [16] [mm] | MIC [17] [µg/mL] | inhibition zone (IZ) [18] [mm] | also measured
1 | N#Cc1ccc(Nc2nc(Oc3ccnc4ccccc34)nc(N3CCN(c4ncccn4)CC3)n2)cc1C(F)(F)F | 21 | 100 (≈ 175 µM) | 21 | 50 (≈ 87.6 µM) | 85.2 | > 100 | > 100 | 18 | 100 (≈ 175 µM) | 16 | 100 (≈ 175 µM) | 17 | 100 (≈ 175 µM) | 16 | 100 (≈ 175 µM) | 18 | 100 (≈ 175 µM) | 17 | 100 (≈ 175 µM) | 11 | MIC [19]: 100 µg/mL (≈ 175 µM); inhibition zone (IZ) [20]: 13 mm; MIC [21]: 100 µg/mL (≈ 175 µM); inhibition zone (IZ) [22]: 11 mm; MIC [23]: 100 µg/mL (≈ 175 µM); inhibition zone (IZ) [24]: 13 mm; MIC [25]: 100 µg/mL (≈ 175 µM)
2 | N#Cc1ccc(Nc2nc(Oc3ccnc4ccccc34)nc(N3CCN(Cc4ccccc4)CC3)n2)cc1C(F)(F)F | 22 | 100 (≈ 172 µM) | 22 | 100 (≈ 172 µM) | > 100 | > 100 | > 100 | 14 | 100 (≈ 172 µM) | 15 | 100 (≈ 172 µM) | <10 | 100 (≈ 172 µM) | 14 | 100 (≈ 172 µM) | 16 | 100 (≈ 172 µM) | 11 | 100 (≈ 172 µM) | <10 | MIC [19]: 100 µg/mL (≈ 172 µM); inhibition zone (IZ) [20]: <10 mm; MIC [21]: 100 µg/mL (≈ 172 µM); inhibition zone (IZ) [22]: 12 mm; MIC [23]: 100 µg/mL (≈ 172 µM); inhibition zone (IZ) [24]: <10 mm; MIC [25]: 100 µg/mL (≈ 172 µM)
3 | N#Cc1ccc(Nc2nc(Oc3ccnc4ccccc34)nc(N3CCC(Cc4ccccc4)CC3)n2)cc1C(F)(F)F | 24 | 100 (≈ 172 µM) | 22 | 50 (≈ 86 µM) | > 100 | > 100 | > 100 | 14 | 100 (≈ 172 µM) | 19 | 100 (≈ 172 µM) | 16 | 100 (≈ 172 µM) | 16 | 100 (≈ 172 µM) | 17 | 100 (≈ 172 µM) | 14 | 100 (≈ 172 µM) | <10 | MIC [19]: 100 µg/mL (≈ 172 µM); inhibition zone (IZ) [20]: <10 mm; MIC [21]: 100 µg/mL (≈ 172 µM); inhibition zone (IZ) [22]: 14 mm; MIC [23]: 100 µg/mL (≈ 172 µM); inhibition zone (IZ) [24]: 15 mm; MIC [25]: 100 µg/mL (≈ 172 µM)
4 | N#Cc1ccc(Nc2nc(Oc3ccnc4ccccc34)nc(N3CCN(C(c4ccccc4)c4ccccc4)CC3)n2)cc1C(F)(F)F | 21 | 50 (≈ 75.9 µM) | 22 | 25 (≈ 38 µM) | > 100 | > 100 | > 100 | 19 | 100 (≈ 152 µM) | 19 | 100 (≈ 152 µM) | 17 | 100 (≈ 152 µM) | 19 | 100 (≈ 152 µM) | 19 | 100 (≈ 152 µM) | 21 | 100 (≈ 152 µM) | 14 | MIC [19]: 100 µg/mL (≈ 152 µM); inhibition zone (IZ) [20]: 20 mm; MIC [21]: 100 µg/mL (≈ 152 µM); inhibition zone (IZ) [22]: 16 mm; MIC [23]: 100 µg/mL (≈ 152 µM); inhibition zone (IZ) [24]: 15 mm; MIC [25]: 100 µg/mL (≈ 152 µM)
